Only some compounds are listed: those with a hit (about 6% of all), similar ones and a draw of the others.
EphB4 ephrin blk: antagonists of human EphB4-ephrin-B2 interaction; AID 720; actives 0.15% (n = 97,000); EphB4 LBD / TNYL-RAW-Alexa532 peptide, fluorescence polarization; inhibition, % at 7 µM;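 active means inhibition above the screen-wide mean inhibition plus 3 SD, cut at about 15% in these data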;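 further: 0% = DMSO wells and 100% = excess unlabeled TNYL-RAW peptide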
Target sequence (P54760 whole entry, looked up, the tested form may be a part): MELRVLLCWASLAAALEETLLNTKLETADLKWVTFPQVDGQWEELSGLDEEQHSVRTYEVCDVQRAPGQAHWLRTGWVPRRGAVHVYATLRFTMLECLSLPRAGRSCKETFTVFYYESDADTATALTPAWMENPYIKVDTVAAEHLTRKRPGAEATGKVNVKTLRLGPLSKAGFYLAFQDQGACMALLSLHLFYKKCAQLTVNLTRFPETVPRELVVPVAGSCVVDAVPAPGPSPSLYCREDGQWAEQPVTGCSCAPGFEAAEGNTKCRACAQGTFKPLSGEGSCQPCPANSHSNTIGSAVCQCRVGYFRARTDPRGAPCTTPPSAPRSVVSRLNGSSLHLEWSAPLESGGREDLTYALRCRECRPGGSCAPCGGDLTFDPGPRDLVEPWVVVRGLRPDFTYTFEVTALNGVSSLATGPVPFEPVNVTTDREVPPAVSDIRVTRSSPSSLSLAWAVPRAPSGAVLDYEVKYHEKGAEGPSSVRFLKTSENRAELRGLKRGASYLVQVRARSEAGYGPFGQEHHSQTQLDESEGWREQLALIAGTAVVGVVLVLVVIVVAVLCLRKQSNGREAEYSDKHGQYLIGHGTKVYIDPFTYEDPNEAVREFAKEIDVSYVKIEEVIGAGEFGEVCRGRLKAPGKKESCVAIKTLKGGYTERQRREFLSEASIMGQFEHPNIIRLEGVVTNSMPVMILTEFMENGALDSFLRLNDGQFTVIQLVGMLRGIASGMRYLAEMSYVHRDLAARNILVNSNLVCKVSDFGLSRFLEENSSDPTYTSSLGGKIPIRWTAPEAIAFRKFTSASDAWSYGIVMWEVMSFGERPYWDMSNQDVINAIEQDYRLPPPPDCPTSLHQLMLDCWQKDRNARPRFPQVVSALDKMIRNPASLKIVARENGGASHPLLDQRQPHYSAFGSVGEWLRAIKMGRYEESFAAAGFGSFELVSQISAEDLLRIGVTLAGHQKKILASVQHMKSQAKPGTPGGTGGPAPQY
Ecoli tolC: blocks growth of E. coli BW25113 tolC mutant. OD615. growth inhibition, % at 10 µM (by protocol). actives 2.2% (n = 65,000);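 active means growth inhibition at or above a cutoff equal to the mean over every tested compound plus 3 SD, cut at about 60% in these data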;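 further: growth measured after 20 h incubation at 37 °C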
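test system = E. coli BW25113 ΔtolC::kan bacteria | medium = LB with kanamycin 50 µg/mL | signal = OD at 615 nm | schedule = 37 °C, 20 h exposure | evaluation = % inhibition of E. coli growth | compound dosing = one dose of 10 µM final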
Ecoli WT expand: blocks growth of wild type E. coli BW25113 | OD600 absorbance | growth inhibition, % at 100 µM | actives 0.15% (n = 98,000) | AID 710;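 active means growth inhibition above about 50% at one test dose, limit read from the data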;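 further: growth measured after 20 h incubation at 37 °C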
PostGolgi ctrl: yeast control strain growth, post-Golgi counter-screen | inhibition, % at 10 µM | actives 5% (n = 98,000) | efflux-deficient yeast background strain, growth absorbance A615, 16 h
PostGolgi yeast: growth inhibition of a yeast mutant, post-Golgi transport screen | actives 0.9% (n = 98,000) | post-Golgi transport phenotypic cell assay | inhibition, % at 10 µM;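 further: yeast cells grown in 1536-well plates; yeast grown about 18 h at 30C before absorbance read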
The depositor's hits bear a star; . = no result shown; [ ] = dose if it differs, or a comment. Unless noted, no stated cut-off is given here; in the data, active means inhibition above about 30%; inactive means the rest.

SMILES | EphB4 ephrin blk | Ecoli tolC | Ecoli WT expand | PostGolgi ctrl | PostGolgi yeast
CCOC(=O)C1=C(C)C(c2ccccc2OC)NC(=S)N1 (centres undefined) | -2 | . | -3 | 2 | -3
[O-]/[N+](=C/c1ccc(F)cc1)c1ccccc1 | 7 | -16 | 7 | 33* | 10
CCOC(=O)C1=C(CSc2nc(-c3ccccc3)ccc2C#N)OC(N)=C(C#N)C1c1ccc(OC)cc1 (centres undefined) | -3 | . | -17 | 8 | -10
CCOC(=O)N1CCC(N2Cc3cccc(C(=O)Nc4ccc(CC)cc4)c3C2=O)CC1 | 2 | . | -3 | 34* | 0
Cc1ccc(-c2nc(NC(=O)c3nn(C)cc3[N+](=O)[O-])sc2C)cc1 | 0 | . | -3 | 1 | 14
COc1ccc(-n2nnnc2SCC(N)=O)cc1 | 3 | -7 | 5 | 13 | -1
CC(=O)OC1COC(N2CCc3cc(Br)c([N+](=O)[O-])cc32)C(OC(C)=O)C1OC(C)=O (centres undefined) | -5 | . | 3 | 6 | 15
Cc1ccc(O)c(-c2cc(-c3ccccc3C)[nH]n2)c1 | 8 | 100* | 14 | 86* | -4
O=C1C2C3C=CC(C3)C2C(=O)N1CNc1ccccc1 (centres undefined) | 1 | . | 2 | 20 | 7
O=C(CNS(=O)(=O)c1ccccc1)N1CCN(c2ccccc2)CC1 | 4 | -4 | 8 | 34* | 0
CC(C)Cn1c(=O)c(C(=O)Nc2cnccn2)c(O)c2ccccc21 | . | 100* | -9 | 39* | 6
Cn1c(NC(=O)c2ccccc2NC(=O)C(C)(C)C)nc2ccccc21 | 1 | 99* | -1 | 12 | 3
CCN1CCN(c2cc3c(cc2F)c(=O)c(C(=O)O)cn3C2CC2)CC1 | . | 5 | . | . | .
N#CC1=C(N2CCCCC2)c2cc3c(n2C1=O)CCCC3 | 2 | . | -1 | 26 | -13
CSc1cccc(NC(=O)CN(C)S(=O)(=O)c2ccc(C)cc2)c1 | 5 | 16 | -23 | 1 | -1
Cc1ccc(OCC(=O)Nc2sc3c(c2C#N)CCC3)cc1 | 13 | . | 2 | -7 | 15
O=C(c1ccc(Cl)cc1)c1cc(-c2ccccn2)c(N2CCOCC2)s1 | 0 | . | -10 | 49* | 4
CCC(Sc1nnc(-c2ccc(C)c(Cl)c2)n1CC)C(=O)Nc1nccs1 (centres undefined) | . | 81* | 14 | 22 | -3
Cc1cc2c3c(c1)C1(C(=O)N3C(C)(C)CC2C)C(C#N)=C(N)OC2=C1C(=O)CC(C)(C)C2 (centres undefined) | 0 | . | . | . | .
N/C(=N\S(=O)(=O)c1ccc(Cl)s1)c1ccccc1 | 2 | 10 | 8 | 1 | 21
Cc1ccc(N2C(=O)C(Cl)=C(Nc3c(C)n(C)n(-c4ccccc4)c3=O)C2=O)cc1 | -4 | -28 | -12 | 33* | 20
CCN(CC)c1ccc(/C=C2/C(=O)N(c3ccc([N+](=O)[O-])cc3)N=C2N2CCOCC2)cc1 | -2 | . | -10 | 34* | -2
COc1c(N2CCN(C(=S)Nc3ccc(F)cc3)C(C)C2)c(F)cc2c(=O)c(C(=O)O)cn(C3CC3)c12 (centres undefined) | 5 | . | 99* | 2 | -4
Cc1cc(C(=O)N2CC(C)CC(C)C2)n(-c2ccccc2)n1 (centres undefined) | . | 5 | -7 | 32* | -1
O=S(=O)(Nc1nc(-c2sccc2Cl)cs1)c1cc(Cl)ccc1Cl | 6 | . | 23 | 35* | -2
SMILES | EphB4 ephrin blk | Ecoli tolC | Ecoli WT expand | PostGolgi ctrl | PostGolgi yeast
O=C(Nc1nc(-c2ccccn2)cs1)c1ccc(S(=O)(=O)N2CCCCC2)cc1 | . | 38 | . | . | .
CCOC(=O)Nc1ccc(S(=O)(=O)Nc2cc(C)nc(C)n2)cc1 | 2 | . | 1 | 9 | -1
COc1ccc(S(=O)(=O)N(C)CC(=O)N2CCN(Cc3ccccc3)CC2)cc1C | 6 | . | -2 | 3 | 11
N#Cc1cc(C#N)c(N2CCN(c3cccc(Cl)n3)CC2)nc1N | -3 | . | 7 | 58* | 1
O=C(O)CCC(=O)Nc1ccc(Cc2ccc(NC(=O)CCC(=O)O)cc2)cc1 | -2 | . | -6 | 19 | -10
COc1ccc(CCn2c(C)cc(C(=O)CSc3nc(N)cc(=O)[nH]3)c2C)cc1 | -1 | . | -10 | 10 | 7
COc1ccc(C2C3=C(CC(C)(C)CC3=O)Oc3ncn(Cc4ccccc4)c(=N)c32)cc1 (centres undefined) | 4 | . | -11 | 11 | 2
COc1ccc2cc3cc(C(=O)NCCCN4CCOCC4)oc3nc2c1 | 0 | -9 | -1 | 24 | 15
O=C(CC1(O)C(=O)N(Cc2ccccc2)c2ccccc21)c1ccncc1 (centres undefined) | 2 | 7 | 5 | 17 | 3
CC1CCCCN1S(=O)(=O)c1ccc(NC(=O)c2cccc(-n3cnnn3)c2)cc1 (centres undefined) | . | 47 | -2 | 6 | 7
COc1ccc(N2CCN(C(=O)c3c(-c4ccccc4)noc3C)CC2)cc1 | -8 | -3 | -4 | 0 | 0
Oc1ccccc1-c1cc(-c2cccc(F)c2)n[nH]1 | -16 | 100* | 24 | 20 | -11
Cn1c(Sc2ccc(Cl)cc2)c(C=O)c2ccccc21 | 8 | . | -3 | 37* | 8
CCCCn1c(-c2ccsc2)nc2c1c(=O)[nH]c(=O)n2CCC | -6 | 0 | -9 | 14 | 3
COC(=O)c1sccc1NC(=O)c1cc2c(s1)CCCC2 | 3 | 61* | -4 | 4 | -7
CCOc1ccc2[nH]c(=O)c(CN(Cc3cccnc3)C(=O)Nc3ccccc3OC)cc2c1 | 5 | -4 | -9 | 11 | -7
O=C1c2ccccc2-c2onc3ccc(NCCCn4ccnc4)c1c23 | 107*[fluorescence artefact?] | 4 | 26 | -4 | -9
O=C(Nc1ccc2nc(SCc3ccc(Cl)cc3)sc2c1)c1ccccc1C(=O)N1CCOCC1 | -2 | . | -11 | 33* | -5
CCOC(=O)c1nnn(-c2nonc2-n2cccc2)c1CN1CCC(C)CC1 | 5 | 70* | 4 | 14 | 1
Cc1ccc2cc(CN(CCO)Cc3nnnn3Cc3ccc(F)cc3)c(=O)[nH]c2c1 | -1 | 2 | 0 | -5 | 37*
CCn1c(SCC(=O)N2CCCc3ccccc32)nc2cccnc21 | 9 | 7 | 8 | 0 | 9
Cc1ncc(CSc2nnnn2-c2ccccc2)c(N)n1 | 5 | 18 | 12 | 32* | -3
CC(=O)N(C)c1nnc(-c2ccccn2)s1 | 8 | . | . | . | .
Cc1cc(C)nc(-n2nc(C)c(Sc3ccc(F)cc3)c2N)n1 | 3 | 47 | 2 | 51* | 2
CCc1ccc2oc(-c3cc(N)ccc3O)nc2c1 | -13 | 13 | -5 | 53* | 22
Cc1cc(C)c2cc(CN(CCO)Cc3nnnn3Cc3ccc(F)cc3)c(=O)[nH]c2c1 | -4 | 8 | 4 | -1 | 10
Nc1ccnc(C(F)(F)F)c1C(=O)c1ccccc1 | -1 | -17 | 8 | -1 | 0
O=C1c2ccsc2SCCN1Cc1c(Cl)cccc1Cl | -1 | . | -8 | 19 | -5
